Results from ChEMBL document CHEMBL1127678, “Dianilinophthalimides: potent and selective, ATP-competitive inhibitors of the EGF-receptor protein tyrosine kinase” (J Med Chem, 1994).

Experiments:
Protein kinase C (PKC) = assay: Inhibitory activity was determined against protein kinase C (PKC) from porcine brain; parameters: species or system Sus scrofa
[1] = biological target: Proto-oncogene tyrosine-protein kinase Src (Homo sapiens, UniProt P12931); assay: Inhibitory activity against c-src tyrosine kinase
Sequence of Proto-oncogene tyrosine-protein kinase Src (P12931 2-536 limits assumed): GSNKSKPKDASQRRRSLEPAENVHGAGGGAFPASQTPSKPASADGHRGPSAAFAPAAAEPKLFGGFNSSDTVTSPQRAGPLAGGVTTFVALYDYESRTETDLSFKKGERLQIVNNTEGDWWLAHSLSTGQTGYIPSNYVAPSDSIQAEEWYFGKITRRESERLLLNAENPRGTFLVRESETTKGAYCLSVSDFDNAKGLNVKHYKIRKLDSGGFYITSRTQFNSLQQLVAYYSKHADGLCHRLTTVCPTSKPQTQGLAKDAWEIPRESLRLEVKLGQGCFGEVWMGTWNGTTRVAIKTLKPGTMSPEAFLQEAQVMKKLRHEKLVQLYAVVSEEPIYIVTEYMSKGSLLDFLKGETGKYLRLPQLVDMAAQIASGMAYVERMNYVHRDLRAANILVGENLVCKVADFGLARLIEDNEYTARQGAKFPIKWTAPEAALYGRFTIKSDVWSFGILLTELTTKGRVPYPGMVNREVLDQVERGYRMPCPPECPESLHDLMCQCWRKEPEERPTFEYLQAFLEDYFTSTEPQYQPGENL

[2] = biological target: cAMP-dependent protein kinase alpha-catalytic subunit (Oryctolagus cuniculus, UniProt Q95J97); assay: Inhibitory activity was determined against protein kinase A (PKA) of rabbit
In short: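 PKA from rabbit muscle, kemptide (0.1 mg/mL) as substrate; compounds in DMSO (1% final).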

[3] = biological target: Tyrosine-protein kinase ABL (Homo sapiens, UniProt P00519+P42684); assay: Inhibitory activity against v-abl tyrosine kinase; type: protein assay
[4] = biological target: Epidermal growth factor receptor (Homo sapiens, UniProt P00533); assay: Inhibitory activity against recombinant tyrosine kinase EGF-R (EGF-R ICD)
Sequence of Epidermal growth factor receptor (P00533 whole entry): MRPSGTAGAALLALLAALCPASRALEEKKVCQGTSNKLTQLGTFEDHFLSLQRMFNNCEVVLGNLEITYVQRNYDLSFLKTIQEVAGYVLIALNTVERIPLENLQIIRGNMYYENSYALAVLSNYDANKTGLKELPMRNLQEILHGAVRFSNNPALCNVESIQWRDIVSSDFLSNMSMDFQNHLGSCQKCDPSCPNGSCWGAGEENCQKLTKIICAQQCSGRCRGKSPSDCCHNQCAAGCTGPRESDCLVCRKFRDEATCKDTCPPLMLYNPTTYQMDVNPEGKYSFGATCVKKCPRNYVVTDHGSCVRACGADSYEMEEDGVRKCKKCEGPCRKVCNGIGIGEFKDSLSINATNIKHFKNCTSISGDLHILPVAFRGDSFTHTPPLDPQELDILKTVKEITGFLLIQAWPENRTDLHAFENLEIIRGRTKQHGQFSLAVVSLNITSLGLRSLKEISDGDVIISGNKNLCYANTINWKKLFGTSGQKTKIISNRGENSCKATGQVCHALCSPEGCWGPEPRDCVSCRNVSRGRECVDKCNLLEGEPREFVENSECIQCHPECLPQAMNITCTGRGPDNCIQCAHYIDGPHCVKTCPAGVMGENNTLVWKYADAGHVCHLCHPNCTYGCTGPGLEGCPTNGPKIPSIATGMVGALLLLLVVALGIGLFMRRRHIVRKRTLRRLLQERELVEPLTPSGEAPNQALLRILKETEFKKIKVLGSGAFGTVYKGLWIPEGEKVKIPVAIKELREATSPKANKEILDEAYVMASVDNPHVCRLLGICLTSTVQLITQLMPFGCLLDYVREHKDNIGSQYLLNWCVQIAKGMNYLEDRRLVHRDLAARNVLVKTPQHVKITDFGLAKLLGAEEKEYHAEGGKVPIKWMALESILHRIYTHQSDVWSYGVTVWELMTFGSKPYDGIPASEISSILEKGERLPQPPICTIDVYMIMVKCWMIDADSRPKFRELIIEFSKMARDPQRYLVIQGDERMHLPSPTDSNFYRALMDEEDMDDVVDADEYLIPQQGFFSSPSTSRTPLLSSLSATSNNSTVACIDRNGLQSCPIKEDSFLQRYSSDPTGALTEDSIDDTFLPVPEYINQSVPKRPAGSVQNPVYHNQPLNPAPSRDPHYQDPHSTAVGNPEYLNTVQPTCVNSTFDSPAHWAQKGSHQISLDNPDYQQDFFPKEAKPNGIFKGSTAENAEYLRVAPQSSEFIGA

[5] = biological target: T1, Platelet-derived growth factor receptor (Mus musculus, UniProt P05622+P26618); assay: (§1) Inhibition of PDGF-dependent autophosphorylation of PDGF-R in mouse BALB/c3T3 cells; type: functional, cell-based
[6] = Inhibition of BALB/MK mouse epidermal keratinocyte proliferation; type: functional
In short: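 Mouse BALB/MK keratinocytes (EGF-dependent; kept in calcium-free DMEM/HAM's F12 1:1 with 5% FCS and EGF 5 ng/mL), 10^4 cells/well, seeded and incubated overnight. Serial dilutions added in DMSO (1% final), then 5-day incubation. Cell number by methylene blue staining.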

[7] = biological target: T1, Platelet-derived growth factor receptor; assay: as §1; type: functional, cell-based; remark: listed apart in the source
In short: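 Confluent BALB/c 3T3 cells (collagen-coated wells, 3–5 days, no medium change) in DMEM with 1 mg/mL BSA; serially diluted compound for 2 h, then PDGF 50 ng/mL for 10 min. Cells were methanol-fixed, and phosphotyrosine was detected by ELISA (anti-pTyr 4G10, ABC-AP, p-nitrophenyl phosphate, 405 nm).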

| IC50 (Protein kinase C (PKC)) [µM] | IC50 [1] [µM] | IC50 [2] [µM] | IC50 [3] [µM] | IC50 [4] [µM] | IC50 [5] [µM] | IC50 [7] [µM] | SMILES | IC50 [6] [µM] |
| --- | --- | --- | --- | --- | --- | --- | --- | --- |
| 270 | > 50 | > 500 | > 50 |  |  |  | O=C1NC(=O)c2cc3c(cc21)N(c1ccccc1)CCN3c1ccccc1 |  |
| > 100 | > 50 | > 500 | > 50 | > 50 |  |  | O=C1NC(=O)c2cc(NC3CCCCC3)c(NC3CCCCC3)cc21 |  |
| 75 | 8 | > 500 | 12 |  |  |  | O=C1NC(=O)c2cc(Nc3ccc(O)cc3)c(Nc3ccc(O)cc3)cc21 |  |
| > 100 |  | > 500 |  |  |  |  | N#Cc1ccc(Nc2cc3c(cc2Nc2ccc(C#N)cc2)C(=O)NC3=O)cc1 |  |
| > 500 | > 100 | > 500 | > 50 |  |  |  | CN(c1ccccc1)c1cc2c(cc1N(C)c1ccccc1)C(=O)NC2=O |  |
| > 100 |  | > 500 |  |  | > 100 |  | CC(=O)N(c1ccccc1)c1cc2c(cc1Nc1ccccc1)C(=O)NC2=O |  |
| 460 |  | > 500 | > 50 |  | > 100 |  | COc1ccc(Nc2cc3c(cc2Nc2ccc(OC)cc2)C(=O)NC3=O)cc1 |  |
| > 500 | 1 | > 500 | > 50 |  |  |  | CN(c1ccccc1)c1cc2c(cc1Nc1ccccc1)C(=O)NC2=O |  |
| > 100 | > 100 | > 500 | > 100 |  | > 100 |  | Cc1ccc(Nc2cc3c(cc2Nc2ccc(C)cc2)C(=O)NC3=O)cc1 |  |
| > 500 |  | > 500 |  |  | > 100 |  | O=C1NC(=O)c2cc(Nc3ccc(-c4ccccc4)cc3)c(Nc3ccc(-c4ccccc4)cc3)cc21 |  |
| > 100 |  | > 500 |  |  | > 100 |  | O=C1c2cc(Nc3ccccc3)c(Nc3ccccc3)cc2C(=O)N1c1ccccc1 | > 50 |
| > 100 |  | > 500 |  |  | > 100 |  | CN1C(=O)c2cc(Nc3ccccc3)c(Nc3ccccc3)cc2C1=O |  |
| > 500 |  | > 500 |  |  |  |  | COC(=O)c1cc(Nc2ccc(F)cc2)c(Nc2ccc(F)cc2)cc1C(=O)OC |  |
| > 100 | 64 | > 500 | > 100 |  | > 100 |  | COc1ccc(Nc2cc3c(cc2Nc2ccccc2)C(=O)NC3=O)cc1 |  |
| > 500 |  | > 500 |  |  |  |  | O=C1NC(=O)c2cc(Nc3ccc(I)cc3)c(Nc3ccc(I)cc3)cc21 |  |
| > 500 |  | > 500 |  |  |  |  | COC(=O)c1cc(Nc2ccccc2)c(Nc2ccccc2)cc1C(=O)OC |  |
| > 500 | > 100 | > 500 | > 50 |  |  |  | CCN(CC)c1ccc(Nc2cc3c(cc2Nc2ccc(N(CC)CC)cc2)C(=O)NC3=O)cc1 |  |
| > 50 |  | > 500 |  |  |  |  | O=C1NC(=O)c2cc(Sc3ccccc3)c(Sc3ccccc3)cc21 |  |
| 32 | 50 | > 500 | > 50 |  | 100 |  | O=C1NC(=O)c2cc(Nc3ccc(F)cc3)c(Nc3ccc(F)cc3)cc21 [CGP-53353] |  |
| 80 | 16 | > 500 | > 50 |  |  | 100 | O=C1NC(=O)c2cc(Nc3ccccc3)c(Nc3ccccc3)cc21 [DAPH] |  |
| 0.19 |  |  | 20 |  |  |  | O=C1NC(=O)C(c2c[nH]c3ccccc23)=C1c1c[nH]c2ccccc12 [RO-316233] |  |

| SMILES | IC50 (Protein kinase C (PKC)) [µM] | IC50 [1] [µM] | IC50 [2] [µM] | IC50 [3] [µM] | IC50 [4] [µM] | IC50 [5] [µM] | IC50 [7] [µM] | IC50 [6] [µM] |
| --- | --- | --- | --- | --- | --- | --- | --- | --- |
| O=C1NC(=O)c2c1c1c3ccccc3[nH]c1c1[nH]c3ccccc3c21 [STAUROSPORINE AGLYCON] |  |  | > 10 |  |  |  |  |  |
